Experimental data of several laboratories.
Protocols differ between the studies behind these lines.
Species: human
Sample: plasma

SMILES	route	dose	setting	Cmax
CC(=C/C=C/C(C)=C/C(=O)O)/C=C1\CCCc2ccccc21	oral	5 mg	single dose, fasted, healthy volunteers	46.9 ng/mL
N=C(N)NCCC[C@@H](NC(=O)[C@@H](N)Cc1ccccc1)C(=O)N[C@@H](Cc1ccccc1)C(=O)N[C@@H](CCCCN)C(N)=O	subcutaneous	15 mg	multiple doses, once daily, patients	726 ng/mL
Cc1ncc2n1-c1ccc(Cl)cc1C(c1ccccc1F)=NC2	oral	2 mg	single dose	9.74 ng/mL
c1cc([C@H]2CC[C@]3(CC2)OO[C@]2(O3)C3CC4CC(C3)CC2C4)ccc1OCCN1CCOCC1	oral	800 mg	patients	1710 ng/mL
CC[C@H](C)[C@H](NC(=O)[C@H](CC(C)C)NC(=O)[C@H](Cc1c[nH]c2ccccc12)NC(=O)[C@H](CCC(N)=O)NC(=O)[C@@H](NC(=O)[C@H](Cc1ccccc1)NC(=O)[C@H](C)NC(=O)[C@H](CCCCNC(=O)COCCOCCNC(=O)COCCOCCNC(=O)CC[C@H](NC(=O)CCCCCCCCCCCCCCCCCCC(=O)O)C(=O)O)NC(=O)[C@H](CCC(N)=O)NC(=O)[C@H](C)NC(=O)[C@@H](NC(=O)[C@H](CCCCN)NC(=O)[C@H](CC(=O)O)NC(=O)[C@H](CC(C)C)NC(=O)C(C)(C)NC(=O)[C@@H](NC(=O)[C@H](CO)NC(=O)[C@H](Cc1ccc(O)cc1)NC(=O)[C@H](CC(=O)O)NC(=O)[C@H](CO)NC(=O)[C@@H](NC(=O)[C@H](Cc1ccccc1)NC(=O)[C@@H](NC(=O)CNC(=O)[C@H](CCC(=O)O)NC(=O)C(C)(C)NC(=O)[C@@H](N)Cc1ccc(O)cc1)[C@@H](C)O)[C@@H](C)O)[C@@H](C)CC)[C@@H](C)CC)C(C)C)C(=O)N[C@@H](C)C(=O)NCC(=O)NCC(=O)N1CCC[C@H]1C(=O)N[C@@H](CO)C(=O)N[C@@H](CO)C(=O)NCC(=O)N[C@@H](C)C(=O)N1CCC[C@H]1C(=O)N1CCC[C@H]1C(=O)N1CCC[C@H]1C(=O)N[C@@H](CO)C(N)=O	subcutaneous	0.5 mg	multiple doses, healthy volunteers	77.8 ng/mL
C=C(C)[C@@H]1CC[C@]2(NCCN3CCS(=O)(=O)CC3)CC[C@]3(C)[C@H](CC[C@@H]4[C@@]5(C)CC=C(C6=CC[C@@](COc7ncccc7C#N)(C(=O)O)CC6)C(C)(C)[C@@H]5CC[C@]43C)[C@@H]12	oral	100 mg	fed	390 ng/mL
C=CCNc1c(O)cc2c(O)c1C[C@@H](C)C[C@H](OC)[C@H](O)[C@@H](C)/C=C(\C)[C@H](OC(N)=O)[C@@H](OC)/C=C\C=C(/C)C(=O)N2	intravenous	400 mg/m²	patients, infusion	7800 ng/mL
COc1ccc(C[C@@H]2NC(=O)[C@H]([C@@H](C)O)NC(=O)[C@@H]3[C@@H]4CCN3C(=O)[C@@H]3Cc5cn(c6ccc(F)cc56)CCCCCCN(Cc5ccc(cc5)CCNC(=O)[C@]5(C)CCCN5C2=O)C(=O)CCC(=O)N[C@@H](C)C(=O)N[C@H](CNC(=O)CCCCC[N+](C)(C)C)C(=O)N[C@@H](Cc2cccc(c2)CNC(=O)CO4)C(=O)N3)cc1	oral	200 mg	single dose	7.84 nM
